Assays:
Echinochloa crus-galli = assay: Pre-emergence herbicidal activity against Echinochloa crus-galli (barnyard grass) assessed as growth inhibition at 15 g.a.i./ha applied 24 hr after seeds were sown measured after 15 days; assay type: functional; conditions: read-out: GI
How it was run: (§1)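 Weeds sown 5 mm deep in pots of greenhouse clay soil (pH 6.5, 37.5% clay, CEC 12.9 cmol/kg) and grown at 22-25 °C. Water-diluted formulation was applied pre-emergence 24 h after sowing. Untreated and DMF solvent controls were included. Growth inhibition was visually rated in % against untreated controls after 15 days, as the mean of triplicates.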

Arachis hypogaea [1] = assay: Phytotoxicity against Arachis hypogaea (peanut) assessed as growth inhibition at 150 g.a.i/ha pre-emergent application measured after 15 days by greenhouse crop selectivity assay; assay type: organism-based; conditions: in vivo, other, 360 h
How it was run: (§2)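 Pre-emergence greenhouse crop selectivity test on pot-grown plants in clay soil (pH 6.5, 1.7% organic matter, 37.5% clay, CEC 12.9 cmol/kg). Stock solutions were diluted with water and applied at 300, 150, 75 or 37.5 g a.i./ha, in triplicate. After 15 days, phytotoxicity was scored visually against untreated controls as % crop growth inhibition, averaged over the triplicates.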

Digitaria sanguinalis [2] = assay: Post-emergence herbicidal activity against Digitaria sanguinalis (hairy crabgrass) assessed as growth inhibition at 75 g.a.i./ha applied at one-leaf stage measured after 15 days; assay type: functional; conditions: 360 h, read-out: GI
How it was run: (§3)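 Pot-grown weeds sown 5 mm deep in greenhouse clay soil (pH 6.5, 1.7% organic matter, CEC 12.9 cmol/kg) at 22-25 °C. Stock diluted with water and sprayed post-emergence: dicots at 2-leaf stage, monocots at 1-leaf stage. Untreated and DMF solvent controls were included. % growth inhibition was scored visually versus untreated controls after 15 days. Triplicates averaged.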

Amaranthus spinosus [3] = assay: Pre-emergence herbicidal activity against Amaranthus spinosus assessed as growth inhibition at 15 g.a.i./ha applied 24 hr after seeds were sown measured after 15 days; assay type: functional; conditions: read-out: GI; how it was run: as §1
Triticum aestivum = assay: Phytotoxicity against Triticum aestivum (wheat) assessed as growth inhibition at 75 g.a.i/ha pre-emergent application measured after 15 days by greenhouse crop selectivity assay; assay type: organism-based; conditions: in vivo, other, 360 h; how it was run: as §2
Setaria viridis [4] = assay: Post-emergence herbicidal activity against Setaria viridis (green foxtail) assessed as growth inhibition at 75 g.a.i./ha applied at one-leaf stage measured after 15 days; assay type: functional; conditions: 360 h, read-out: GI; how it was run: as §3
Arachis hypogaea [5] = assay: Phytotoxicity against Arachis hypogaea (peanut) assessed as growth inhibition at 300 g.a.i/ha pre-emergent application measured after 15 days by greenhouse crop selectivity assay; assay type: organism-based; conditions: in vivo, other, 360 h; how it was run: as §2
[6] = tested on: Brassica rapa subsp. oleifera; assay: Phytotoxicity against Brassica rapa subsp. oleifera assessed as growth inhibition at 75 g.a.i/ha pre-emergent application measured after 15 days by greenhouse crop selectivity assay; assay type: functional; conditions: pre-emergence, 360 h, read-out: GI
How it was run: (§4)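 Pot-grown crop in greenhouse clay soil (pH 6.5, 1.7% organic matter, 37.5% clay, CEC 12.9 cmol/kg). Stock diluted with water and applied pre-emergence at 300, 150, 75 or 37.5 g a.i./ha. Cultivated 15 days, then phytotoxicity scored visually as % growth inhibition versus untreated controls. Triplicate treatments, averaged.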

Amaranthus spinosus [7] = assay: Post-emergence herbicidal activity against Amaranthus spinosus assessed as growth inhibition at 37.5 g.a.i./ha applied at two-leaf stage measured after 15 days; assay type: functional; conditions: 360 h, read-out: GI; how it was run: as §3
Zea mays [8] = assay: Phytotoxicity against Zea mays (maize) assessed as growth inhibition at 150 g.a.i/ha pre-emergent application measured after 15 days by greenhouse crop selectivity assay; assay type: organism-based; conditions: in vivo, other, 360 h; how it was run: as §2
Amaranthus = assay: Post-emergence herbicidal activity against Amaranthus ascendens assessed as growth inhibition at 75 g.a.i./ha applied at two-leaf stage measured after 15 days; assay type: functional; conditions: 360 h, read-out: GI; how it was run: as §3
Chenopodium album [9] = assay: Pre-emergence herbicidal activity against Chenopodium album assessed as growth inhibition at 37.5 g.a.i./ha applied 24 hr after seeds were sown measured after 15 days; assay type: functional; conditions: read-out: GI; how it was run: as §1
Amaranthus spinosus [10] = assay: Post-emergence herbicidal activity against Amaranthus spinosus assessed as growth inhibition at 7.5 g.a.i./ha applied at two-leaf stage measured after 15 days; assay type: functional; conditions: 360 h, read-out: GI; how it was run: as §3
Amaranthus spinosus [11] = assay: Pre-emergence herbicidal activity against Amaranthus spinosus assessed as growth inhibition at 7.5 g.a.i./ha applied 24 hr after seeds were sown measured after 15 days; assay type: functional; conditions: read-out: GI; how it was run: as §1
Digitaria sanguinalis [12] = assay: Post-emergence herbicidal activity against Digitaria sanguinalis (hairy crabgrass) assessed as growth inhibition at 7.5 g.a.i./ha applied at one-leaf stage measured after 15 days; assay type: functional; conditions: 360 h, read-out: GI; how it was run: as §3
Zea mays [13] = assay: Phytotoxicity against Zea mays (maize) assessed as growth inhibition at 75 g.a.i/ha pre-emergent application measured after 15 days by greenhouse crop selectivity assay; assay type: organism-based; conditions: in vivo, other, 360 h; how it was run: as §2
Setaria viridis [14] = assay: Pre-emergence herbicidal activity against Setaria viridis (green foxtail) assessed as growth inhibition at 75 g.a.i./ha applied 24 hr after seeds were sown measured after 15 days; assay type: functional; conditions: read-out: GI
How it was run: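 Preliminary pre-emergence screen at a single rate of 75 g a.i./ha. Stock diluted with water and sprayed on greenhouse pots 24 h after seeds were sown 5 mm deep in clay soil (pH 6.5, 1.7% organic matter); grown at 22-25 °C. Untreated and DMF solvent controls included; triplicate. Visual % growth inhibition vs untreated after 15 days, averaged and banded (>80% top band).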

Chenopodium album [15] = assay: Pre-emergence herbicidal activity against Chenopodium album assessed as growth inhibition at 7.5 g.a.i./ha applied 24 hr after seeds were sown measured after 15 days; assay type: functional; conditions: read-out: GI; how it was run: as §1
[16] = tested on: Brassica rapa subsp. oleifera; assay: Phytotoxicity against Brassica rapa subsp. oleifera assessed as growth inhibition at 7.5 to 60 g.a.i/ha post-emergent application measured after 15 days by greenhouse crop selectivity assay; assay type: organism-based; conditions: in vivo, other, 360 h
How it was run: (§5)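 Postemergence crop selectivity test on pot-grown plants in a greenhouse, in clay soil (pH 6.5, 1.7% organic matter, CEC 12.9 cmol/kg). Stock was diluted with water and sprayed at 60, 30, 15 or 7.5 g a.i./ha, in triplicate. Growth inhibition was rated visually against untreated controls after 15 days and given as the triplicate mean percentage.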

Gossypium = assay: Phytotoxicity against Gossypium (cotton) assessed as growth inhibition at 300 g.a.i/ha pre-emergent application measured after 15 days by greenhouse crop selectivity assay; assay type: organism-based; conditions: in vivo, other, 360 h; how it was run: as §2
Glycine max = assay: Phytotoxicity against Glycine max (soybean) assessed as growth inhibition at 37.5 g.a.i/ha pre-emergent application measured after 15 days by greenhouse crop selectivity assay; assay type: organism-based; conditions: in vivo, other, 360 h; how it was run: as §2
Arachis hypogaea [17] = assay: Phytotoxicity against Arachis hypogaea (peanut) assessed as growth inhibition at 7.5 to 60 g.a.i/ha post-emergent application measured after 15 days by greenhouse crop selectivity assay; assay type: organism-based; conditions: in vivo, other, 360 h; how it was run: as §5
Amaranthus spinosus [18] = assay: Pre-emergence herbicidal activity against Amaranthus spinosus assessed as growth inhibition at 37.5 g.a.i./ha applied 24 hr after seeds were sown measured after 15 days; assay type: functional; conditions: read-out: GI; how it was run: as §1
[19] = tested on: Brassica rapa subsp. oleifera; assay: Phytotoxicity against Brassica rapa subsp. oleifera assessed as growth inhibition at 300 g.a.i/ha pre-emergent application measured after 15 days by greenhouse crop selectivity assay; assay type: functional; conditions: pre-emergence, 360 h, read-out: GI; how it was run: as §4
Chenopodium album [20] = assay: Post-emergence herbicidal activity against Chenopodium album assessed as growth inhibition at 37.5 g.a.i./ha applied at two-leaf stage measured after 15 days; assay type: functional; conditions: 360 h, read-out: GI; how it was run: as §3
Abutilon theophrasti = assay: Post-emergence herbicidal activity against Abutilon theophrasti (velvetleaf) assessed as growth inhibition at 7.5 g.a.i./ha applied at two-leaf stage measured after 15 days; assay type: functional; conditions: 360 h, read-out: GI; how it was run: as §3

Structure (SMILES) | inhibition of growth at 15 g/ha (Echinochloa crus-galli) | growth inhibition (GI) (Arachis hypogaea [1]) | inhibition of growth at 75 g/ha (Digitaria sanguinalis [2]) | inhibition of growth at 15 g/ha (Amaranthus spinosus [3]) | growth inhibition (GI) (Triticum aestivum) | inhibition of growth at 75 g/ha (Setaria viridis [4]) | growth inhibition (GI) (Arachis hypogaea [5]) | inhibition of growth at 75 g/ha [6] | inhibition of growth at 37.5 g/ha (Amaranthus spinosus [7]) | growth inhibition (GI) (Zea mays [8]) | inhibition of growth at 75 g/ha (Amaranthus) | inhibition of growth at 37.5 g/ha (Chenopodium album [9]) | inhibition of growth at 7.5 g/ha (Amaranthus spinosus [10]) | inhibition of growth at 7.5 g/ha (Amaranthus spinosus [11]) | inhibition of growth at 7.5 g/ha (Digitaria sanguinalis [12]) | growth inhibition (GI) (Zea mays [13]) | inhibition of growth at 75 g/ha (Setaria viridis [14]) | inhibition of growth at 7.5 g/ha (Chenopodium album [15]) | Activity [16] | growth inhibition (GI) (Gossypium) | further results
CCOC(=O)C(CC)N1C(=O)C(C)Oc2cc(F)c(N3C(=O)C4=C(CCCC4)C3=O)cc21 (configuration not stated) | 0% | Not Active | > 80% | 100% | Not Active | > 80% | Not Active | > 10% | 100% | Not Active | > 80% | 100% | 100% | 100% | 40% | Not Active | > 80% | 100% | Toxic | Not Active | growth inhibition (GI) (Glycine max): Not Active; Activity (Arachis hypogaea [17]): Toxic; inhibition of growth at 37.5 g/ha (Amaranthus spinosus [18]): 100%; inhibition of growth at 300 g/ha [19]: > 10%; inhibition of growth at 37.5 g/ha (Chenopodium album [20]): 100%; inhibition of growth at 7.5 g/ha (Abutilon theophrasti): 100%
CCOC(=O)C(C)N1C(=O)C(C)Oc2cc(F)c(N3C(=O)C4=C(CCCC4)C3=O)cc21 (configuration not stated) | 10% | Not Active | > 80% | 95% | Not Active | > 80% | Not Active | > 10% | 100% | Not Active | > 80% | 100% | 100% | 90% | 20% | Not Active | > 80% | 100% | Toxic | Not Active | growth inhibition (GI) (Glycine max): Not Active; Activity (Arachis hypogaea [17]): Toxic; inhibition of growth at 37.5 g/ha (Amaranthus spinosus [18]): 100%; inhibition of growth at 300 g/ha [19]: > 10%; inhibition of growth at 37.5 g/ha (Chenopodium album [20]): 100%; inhibition of growth at 7.5 g/ha (Abutilon theophrasti): 100%
